Active and inactive are the calls of the source.

Cholinesterase (Homo sapiens), sequence (P06276 whole entry): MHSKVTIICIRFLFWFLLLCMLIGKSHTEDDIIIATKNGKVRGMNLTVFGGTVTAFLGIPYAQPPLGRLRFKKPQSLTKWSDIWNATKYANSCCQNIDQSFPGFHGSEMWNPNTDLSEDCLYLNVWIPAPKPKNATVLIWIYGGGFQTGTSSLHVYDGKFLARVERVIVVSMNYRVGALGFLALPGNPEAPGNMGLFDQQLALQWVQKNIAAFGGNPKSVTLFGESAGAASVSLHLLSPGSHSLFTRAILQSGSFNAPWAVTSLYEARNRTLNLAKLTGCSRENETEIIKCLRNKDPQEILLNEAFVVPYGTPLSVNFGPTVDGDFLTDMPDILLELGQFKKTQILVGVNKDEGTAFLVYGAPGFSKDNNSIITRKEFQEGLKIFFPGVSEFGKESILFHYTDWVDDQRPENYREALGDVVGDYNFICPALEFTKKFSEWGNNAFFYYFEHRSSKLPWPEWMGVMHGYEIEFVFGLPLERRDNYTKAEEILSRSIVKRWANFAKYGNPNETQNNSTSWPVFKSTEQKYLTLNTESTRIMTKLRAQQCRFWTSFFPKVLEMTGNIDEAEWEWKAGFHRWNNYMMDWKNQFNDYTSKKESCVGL

In the first experiment the target is Acetylcholinesterase (Homo sapiens) (UniProt P22303). In words: Inhibition of human AchE using acetylthiocholine as substrate by spectrophotometric multiwell plate assay.
Acetylcholinesterase (Homo sapiens), sequence (P22303 whole entry): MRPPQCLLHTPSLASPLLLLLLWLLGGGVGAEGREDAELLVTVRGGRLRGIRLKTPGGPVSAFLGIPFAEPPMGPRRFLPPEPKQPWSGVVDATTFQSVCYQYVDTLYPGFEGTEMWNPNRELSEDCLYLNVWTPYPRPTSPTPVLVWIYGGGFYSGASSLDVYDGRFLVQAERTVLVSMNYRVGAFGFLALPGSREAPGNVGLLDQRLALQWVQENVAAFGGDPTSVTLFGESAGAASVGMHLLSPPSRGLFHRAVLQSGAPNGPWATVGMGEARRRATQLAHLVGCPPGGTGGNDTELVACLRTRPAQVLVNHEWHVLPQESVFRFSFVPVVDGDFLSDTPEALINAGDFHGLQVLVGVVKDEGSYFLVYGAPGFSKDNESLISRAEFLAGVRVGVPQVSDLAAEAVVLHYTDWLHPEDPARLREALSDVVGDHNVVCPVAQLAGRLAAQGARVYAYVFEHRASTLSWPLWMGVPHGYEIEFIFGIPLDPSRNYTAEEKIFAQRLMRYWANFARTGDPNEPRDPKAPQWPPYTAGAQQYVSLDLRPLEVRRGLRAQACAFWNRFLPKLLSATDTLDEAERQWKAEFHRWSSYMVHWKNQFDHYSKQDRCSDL
`O=S(=O)(Nc1ccc2c(c1)Cc1cc(NS(=O)(=O)c3cccc(Br)c3)ccc1-2)c1cccc(Br)c1`: the outcome was inactive.

On to `O=S(=O)(Nc1ccc2c(c1)Cc1cc(NS(=O)(=O)c3ccc(Cl)cc3)ccc1-2)c1ccc(Cl)cc1`, for which the result was inactive.

Consider `Cc1c(C)c(NS(=O)(=O)c2ccc(Br)cc2)c(C)c(C)c1NS(=O)(=O)c1ccc(Br)cc1`, for which the result was inactive.

As for `O=S(=O)(Nc1c(F)c(F)c(NS(=O)(=O)c2ccc(Cl)cc2)c(F)c1F)c1ccc(Cl)cc1`, the outcome was inactive.

Turning to `Cc1c(C)c(NS(=O)(=O)c2cc(Cl)cc(Cl)c2)c(C)c(C)c1NS(=O)(=O)c1cc(Cl)cc(Cl)c1`, the outcome was inactive.

As for `O=S(=O)(Nc1ccc2c(c1)Cc1cc(NS(=O)(=O)c3ccccc3)ccc1-2)c1ccccc1`, the result was inactive.

Take `O=S(=O)(Nc1ccc(NS(=O)(=O)c2cc(F)c(F)c(F)c2)cc1)c1cc(F)c(F)c(F)c1`: the outcome was inactive.

Take `O=S(=O)(Nc1ccc(NS(=O)(=O)c2cccc(Cl)c2)cc1)c1cccc(Cl)c1`: the result was inactive.

For `O=S(=O)(Nc1ccc(NS(=O)(=O)c2cccc(Br)c2)cc1)c1cccc(Br)c1`, the result was inactive.

`O=S(=O)(Nc1ccc(NS(=O)(=O)c2ccc(Br)cc2)cc1)c1ccc(Br)cc1`: the outcome was inactive.

For the compound `Cc1cc(NS(=O)(=O)c2ccccc2)ccc1NS(=O)(=O)c1ccccc1`, the outcome was inactive.

As to `O=S(=O)(Nc1c(Cl)c(Cl)c(NS(=O)(=O)c2ccccc2)c(Cl)c1Cl)c1ccccc1`, the outcome was inactive.

A further experiment concerns the target Cholinesterase (Homo sapiens) (UniProt P06276). In words: Inhibition of human BchE using butyrylthiocholine as substrate by spectrophotometric multiwell plate assay.
As for `O=S(=O)(Nc1ccc2c(c1)Cc1cc(NS(=O)(=O)c3cccc(Br)c3)ccc1-2)c1cccc(Br)c1`, the result was inactive.

As for `O=S(=O)(Nc1ccc2c(c1)Cc1cc(NS(=O)(=O)c3ccc(Cl)cc3)ccc1-2)c1ccc(Cl)cc1`, the result was inactive.

As for `Cc1c(C)c(NS(=O)(=O)c2ccc(Br)cc2)c(C)c(C)c1NS(=O)(=O)c1ccc(Br)cc1`, the outcome was inactive.

As for `O=S(=O)(Nc1c(F)c(F)c(NS(=O)(=O)c2ccc(Cl)cc2)c(F)c1F)c1ccc(Cl)cc1`, the outcome was inactive.

With `Cc1c(C)c(NS(=O)(=O)c2cc(Cl)cc(Cl)c2)c(C)c(C)c1NS(=O)(=O)c1cc(Cl)cc(Cl)c1`, the result was inactive.

As for `O=S(=O)(Nc1ccc2c(c1)Cc1cc(NS(=O)(=O)c3ccccc3)ccc1-2)c1ccccc1`, the outcome was inactive.

As to `O=S(=O)(Nc1ccc(NS(=O)(=O)c2cc(F)c(F)c(F)c2)cc1)c1cc(F)c(F)c(F)c1`, the outcome was inactive.

With `O=S(=O)(Nc1ccc(NS(=O)(=O)c2cccc(Cl)c2)cc1)c1cccc(Cl)c1`, the result was inactive.

On to `O=S(=O)(Nc1ccc(NS(=O)(=O)c2cccc(Br)c2)cc1)c1cccc(Br)c1`, for which the result was inactive.

Consider `O=S(=O)(Nc1ccc(NS(=O)(=O)c2ccc(Br)cc2)cc1)c1ccc(Br)cc1`, for which the outcome was inactive.

As to `Cc1cc(NS(=O)(=O)c2ccccc2)ccc1NS(=O)(=O)c1ccccc1`, the outcome was inactive.

As for `O=S(=O)(Nc1c(Cl)c(Cl)c(NS(=O)(=O)c2ccccc2)c(Cl)c1Cl)c1ccccc1`, the outcome was inactive.

Biological target in the next experiment: not listed separately
In words: Inhibition of human intestinal CE-mediated irinotecan hydrolysis. The method in brief: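 Human intestinal CE (25 U per reaction; 1 U converts 1 nmole o-nitrophenyl acetate/min) with 20µM CPT-11 in 50mM Hepes pH7.4, inhibitor 1nM to 100µM. Incubated 37°C for 5 min, stopped with cold acidified methanol, centrifuged. SN-38 measured by reverse phase HPLC. Fractional inhibition fitted to partial inhibition equation, model chosen by Akaike's criteria, Ki from best fit.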
Compound `O=S(=O)(Nc1ccc2c(c1)Cc1cc(NS(=O)(=O)c3cccc(Br)c3)ccc1-2)c1cccc(Br)c1` registered an inhibition constant (Ki) of 0.0397 µM.

Take `O=S(=O)(Nc1ccc2c(c1)Cc1cc(NS(=O)(=O)c3ccc(Cl)cc3)ccc1-2)c1ccc(Cl)cc1`: affinity was put at a Ki of 0.0377 µM.

In turn, `Cc1c(C)c(NS(=O)(=O)c2ccc(Br)cc2)c(C)c(C)c1NS(=O)(=O)c1ccc(Br)cc1` displayed a Ki greater than 100 µM.

In turn, `O=S(=O)(Nc1c(F)c(F)c(NS(=O)(=O)c2ccc(Cl)cc2)c(F)c1F)c1ccc(Cl)cc1` came in with a Ki of 0.11 µM.

As for `Cc1c(C)c(NS(=O)(=O)c2cc(Cl)cc(Cl)c2)c(C)c(C)c1NS(=O)(=O)c1cc(Cl)cc(Cl)c1`, the Ki is greater than 100 µM.

`O=S(=O)(Nc1ccc2c(c1)Cc1cc(NS(=O)(=O)c3ccccc3)ccc1-2)c1ccccc1` had an inhibitory constant (Ki) of 0.0847 µM.

Turning to `O=S(=O)(Nc1ccc(NS(=O)(=O)c2cc(F)c(F)c(F)c2)cc1)c1cc(F)c(F)c(F)c1`, the affinity corresponds to a Ki of 0.192 µM.

As to `O=S(=O)(Nc1ccc(NS(=O)(=O)c2cccc(Cl)c2)cc1)c1cccc(Cl)c1`, affinity was put at a Ki of 0.062 µM.

Consider `O=S(=O)(Nc1ccc(NS(=O)(=O)c2cccc(Br)c2)cc1)c1cccc(Br)c1`, for which the affinity corresponds to a Ki of 0.121 µM.

In the case of `O=S(=O)(Nc1ccc(NS(=O)(=O)c2ccc(Br)cc2)cc1)c1ccc(Br)cc1`, the inhibitory constant (Ki) was 0.044 µM.

For the compound `Cc1cc(NS(=O)(=O)c2ccccc2)ccc1NS(=O)(=O)c1ccccc1`, the Ki worked out at 0.238 µM.

In the case of `O=S(=O)(Nc1c(Cl)c(Cl)c(NS(=O)(=O)c2ccccc2)c(Cl)c1Cl)c1ccccc1`, the inhibition constant (Ki) is greater than 100 µM.

Biological target in a further experiment: not listed separately
The experiment in a line: Inhibition of human intestinal CE-mediated O-nitrophenyl acetate hydrolysis by spectrophotometry. The method in brief:
(§1)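 Enzyme activity read spectrophotometrically as release of o-nitrophenol from o-nitrophenyl acetate across increasing inhibitor concentrations. Inhibitors were freshly dissolved in DMSO, typically as 10mM stocks. Fractional inhibition was plotted against inhibitor concentration and fitted to a partial-inhibition equation including Ks, α and β. Inhibition mode was chosen by Akaike's information criteria, and Ki was taken from the best-fit model.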
In the case of `O=S(=O)(Nc1ccc2c(c1)Cc1cc(NS(=O)(=O)c3cccc(Br)c3)ccc1-2)c1cccc(Br)c1`, the inhibitory constant (Ki) is 0.0212 µM.

With `O=S(=O)(Nc1ccc2c(c1)Cc1cc(NS(=O)(=O)c3ccc(Cl)cc3)ccc1-2)c1ccc(Cl)cc1`, the Ki came to 0.0235 µM.

For the compound `Cc1c(C)c(NS(=O)(=O)c2ccc(Br)cc2)c(C)c(C)c1NS(=O)(=O)c1ccc(Br)cc1`, the Ki came to 3.24 µM.

Regarding `O=S(=O)(Nc1c(F)c(F)c(NS(=O)(=O)c2ccc(Cl)cc2)c(F)c1F)c1ccc(Cl)cc1`, the Ki stood at 0.0415 µM.

For the compound `Cc1c(C)c(NS(=O)(=O)c2cc(Cl)cc(Cl)c2)c(C)c(C)c1NS(=O)(=O)c1cc(Cl)cc(Cl)c1`, the affinity corresponds to a Ki of 2.6 µM.

`O=S(=O)(Nc1ccc2c(c1)Cc1cc(NS(=O)(=O)c3ccccc3)ccc1-2)c1ccccc1` registered a Ki of 0.0908 µM.

Turning to `O=S(=O)(Nc1ccc(NS(=O)(=O)c2cc(F)c(F)c(F)c2)cc1)c1cc(F)c(F)c(F)c1`, the affinity corresponds to a Ki of 0.21 µM.

Compound `O=S(=O)(Nc1ccc(NS(=O)(=O)c2cccc(Cl)c2)cc1)c1cccc(Cl)c1` registered a Ki of 0.074 µM.

The compound `O=S(=O)(Nc1ccc(NS(=O)(=O)c2cccc(Br)c2)cc1)c1cccc(Br)c1` displayed a Ki of 0.067 µM.

On to `O=S(=O)(Nc1ccc(NS(=O)(=O)c2ccc(Br)cc2)cc1)c1ccc(Br)cc1`, for which affinity was put at a Ki of 0.0852 µM.

`Cc1cc(NS(=O)(=O)c2ccccc2)ccc1NS(=O)(=O)c1ccccc1` displayed a Ki of 0.365 µM.

For the compound `O=S(=O)(Nc1c(Cl)c(Cl)c(NS(=O)(=O)c2ccccc2)c(Cl)c1Cl)c1ccccc1`, the Ki worked out at 0.451 µM.

Another experiment concerns the target T1, Liver carboxylesterase 1 (Homo sapiens, UniProt P23141).
T1 sequence (P23141 whole entry): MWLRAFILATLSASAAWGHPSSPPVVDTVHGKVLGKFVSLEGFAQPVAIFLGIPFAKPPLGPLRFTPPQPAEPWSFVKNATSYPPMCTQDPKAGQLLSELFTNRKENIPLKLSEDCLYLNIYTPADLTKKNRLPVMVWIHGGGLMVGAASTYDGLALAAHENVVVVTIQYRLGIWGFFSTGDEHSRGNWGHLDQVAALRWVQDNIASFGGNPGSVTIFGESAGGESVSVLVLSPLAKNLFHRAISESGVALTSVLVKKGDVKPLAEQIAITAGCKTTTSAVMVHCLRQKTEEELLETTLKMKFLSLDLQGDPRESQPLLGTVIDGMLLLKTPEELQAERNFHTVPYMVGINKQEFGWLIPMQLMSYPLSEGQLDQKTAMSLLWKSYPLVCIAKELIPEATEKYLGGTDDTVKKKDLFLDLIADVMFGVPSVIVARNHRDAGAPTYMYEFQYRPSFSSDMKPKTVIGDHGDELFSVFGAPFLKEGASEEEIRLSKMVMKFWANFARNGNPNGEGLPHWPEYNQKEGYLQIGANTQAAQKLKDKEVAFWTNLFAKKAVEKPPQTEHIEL
The experiment in a line: Inhibition of human liver CE1-mediated O-nitrophenyl acetate hydrolysis by spectrophotometry. The method in brief: as §1
With `O=S(=O)(Nc1ccc2c(c1)Cc1cc(NS(=O)(=O)c3cccc(Br)c3)ccc1-2)c1cccc(Br)c1`, the Ki is greater than 100 µM.

In the case of `O=S(=O)(Nc1ccc2c(c1)Cc1cc(NS(=O)(=O)c3ccc(Cl)cc3)ccc1-2)c1ccc(Cl)cc1`, the Ki is greater than 100 µM.

For `Cc1c(C)c(NS(=O)(=O)c2ccc(Br)cc2)c(C)c(C)c1NS(=O)(=O)c1ccc(Br)cc1`, the Ki is greater than 100 µM.

`Cc1c(C)c(NS(=O)(=O)c2cc(Cl)cc(Cl)c2)c(C)c(C)c1NS(=O)(=O)c1cc(Cl)cc(Cl)c1` registered a Ki greater than 100 µM.

`O=S(=O)(Nc1ccc2c(c1)Cc1cc(NS(=O)(=O)c3ccccc3)ccc1-2)c1ccccc1` had a Ki greater than 100 µM.

For `O=S(=O)(Nc1ccc(NS(=O)(=O)c2cc(F)c(F)c(F)c2)cc1)c1cc(F)c(F)c(F)c1`, the Ki is greater than 100 µM.

In turn, `O=S(=O)(Nc1ccc(NS(=O)(=O)c2cccc(Cl)c2)cc1)c1cccc(Cl)c1` had a Ki greater than 100 µM.

The compound `O=S(=O)(Nc1ccc(NS(=O)(=O)c2cccc(Br)c2)cc1)c1cccc(Br)c1` came in with a Ki greater than 100 µM.

For the compound `O=S(=O)(Nc1ccc(NS(=O)(=O)c2ccc(Br)cc2)cc1)c1ccc(Br)cc1`, the Ki is greater than 100 µM.

For the origin of these results see ChEMBL document CHEMBL1137015, “Improved, selective, human intestinal carboxylesterase inhibitors designed to modulate 7-ethyl-10-[4-(1-piperidino)-1-piperidino]carbonyloxycamptothecin (Irinotecan; CPT-11) toxicity” (J Med Chem, 2009).
